According to ChEMBL document CHEMBL4406880, “Design, synthesis, and bioactivity of dihydropyrimidine derivatives as kinesin spindle protein inhibitors” (Bioorg Med Chem, 2019):

Tests used:
Type in all cases: functional
HCT-116 [1] = assay: Growth inhibition of human HCT116 cells incubated for 48 hrs by sulforhodamine B assay; conditions: HCT-116, 48 h
In short: (§1)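 NCI-60 five-dose mode: five tenfold dilutions (0.01, 0.1, 1, 10, 100 µM) are applied for 48 h to cells in RPMI 1640 with 5% FBS at 37 °C. Endpoint is TCA fixation with sulforhodamine B read at 515 nm. % growth comes from the 0 h and control absorbances. GI50 is the concentration giving a 50% reduction in net cell growth.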

OVCAR-8 [2] = assay: Growth inhibition of human OVCAR8 cells incubated for 48 hrs by sulforhodamine B assay; conditions: OVCAR-8, 48 h
In short: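 NCI-60 five-dose SRB assay. Cells were exposed for 48 h to tenfold dilutions of 0.01, 0.1, 1, 10 and 100 µM, in RPMI 1640 with 5% FBS. Plates fixed with TCA at the time of drug addition served as the time-zero reference. GI50 is the concentration giving a 50% reduction in net growth. TGI is total growth inhibition. LC50 is a net 50% loss of the initial cells.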

SNB-75 [3] = assay: Induction of apoptosis in human SNB75 cells assessed as early apoptotic cells at 2 uM incubated for 24 hrs by annexin V FITC and propidium iodide based flow cytometry (reference value: 0.82 %)
SNB-75 [4] = assay: Induction of apoptosis in human SNB75 cells assessed as necrosis at 2 uM incubated for 24 hrs by annexin V FITC and propidium iodide based flow cytometry (reference value: 0.44 %)
IGROV-1 [5] = assay: Growth inhibition of human IGROV1 cells assessed as cell viability at 100 uM incubated for 48 hrs by sulforhodamine B assay; conditions: IGROV-1, 48 h, read-out: Activity
UACC-257 = assay: Growth inhibition of human UACC257 cells assessed as cell viability at 100 uM incubated for 48 hrs by sulforhodamine B assay; conditions: UACC-257, 48 h, read-out: Activity
SK-MEL-28 = assay: Growth inhibition of human SK-MEL-28 cells assessed as cell viability at 100 uM incubated for 48 hrs by sulforhodamine B assay; conditions: SK-MEL-28, 48 h, read-out: Activity
HL-60(TB) = assay: Growth inhibition of human HL-60(TB) cells assessed as cell viability at 100 uM incubated for 48 hrs by sulforhodamine B assay; conditions: HL-60, 48 h, read-out: Activity
In short: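 NCI-60 five-dose assay, SRB end-point, same culture conditions. Compound is tested at tenfold dilutions of 0.01, 0.1, 1, 10 and 100 µM for 48 h at 37 °C, with DMSO/PBS vehicle controls. Percentage growth at each concentration is taken against untreated cells and a time-zero plate. GI50 is 50% net growth decrease, TGI is total growth inhibition, and LC50 is 50% loss of initial cells.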

BT-549 = assay: Growth inhibition of human BT549 cells assessed as cell viability at 1 uM incubated for 48 hrs by sulforhodamine B assay; conditions: BT-549, 48 h, read-out: Activity
DU-145 = assay: Growth inhibition of human DU145 cells assessed as cell viability at 1 uM incubated for 48 hrs by sulforhodamine B assay; conditions: DU-145, 48 h, read-out: Activity
ACHN [6] = assay: Growth inhibition of human ACHN cells assessed as cell viability at 1 uM incubated for 48 hrs by sulforhodamine B assay; conditions: read-out: Activity; in short: as §1
NCI/ADR-RES = assay: Growth inhibition of human NCI/ADR-RES cells assessed as cell viability at 1 uM incubated for 48 hrs by sulforhodamine B assay; conditions: read-out: Activity
MDA-MB-435 = assay: Growth inhibition of human MDA-MB-435 cells assessed as cell viability at 1 uM incubated for 48 hrs by sulforhodamine B assay; conditions: MDA-MB-435, 48 h, read-out: Activity
M14 = assay: Growth inhibition of human M14 cells assessed as cell viability at 1 uM incubated for 48 hrs by sulforhodamine B assay; conditions: M14, 48 h, read-out: Activity
SF-295 = assay: Growth inhibition of human SF295 cells assessed as cell viability at 1 uM incubated for 48 hrs by sulforhodamine B assay; conditions: SF-295, 48 h, read-out: Activity
SR [7] = assay: Growth inhibition of human SR cells assessed as cell viability at 1 uM incubated for 48 hrs by sulforhodamine B assay; conditions: read-out: Activity
MCF7 = assay: Growth inhibition of human MCF7 cells assessed as cell viability at 0.1 uM incubated for 48 hrs by sulforhodamine B assay; conditions: MCF7, 48 h, read-out: Activity
TK-10 = assay: Growth inhibition of human TK10 cells assessed as cell viability at 0.1 uM incubated for 48 hrs by sulforhodamine B assay; conditions: TK-10, 48 h, read-out: Activity
UACC-62 = assay: Growth inhibition of human UACC62 cells assessed as cell viability at 0.1 uM incubated for 48 hrs by sulforhodamine B assay; conditions: UACC-62, 48 h, read-out: Activity
SR [8] = assay: Growth inhibition of human SR cells assessed as cell viability at 0.1 uM incubated for 48 hrs by sulforhodamine B assay; conditions: read-out: Activity
ACHN [9] = assay: Growth inhibition of human ACHN cells assessed as cell viability at 0.001 uM incubated for 48 hrs by sulforhodamine B assay relative to control; conditions: read-out: Activity
IGROV-1 [10] = assay: Growth inhibition of human IGROV1 cells assessed as cell viability at 0.001 uM incubated for 48 hrs by sulforhodamine B assay relative to control; conditions: IGROV-1, 48 h, read-out: Activity
SW-620 = assay: Growth inhibition of human SW620 cells assessed as cell viability at 0.001 uM incubated for 48 hrs by sulforhodamine B assay relative to control; conditions: SW-620, 48 h, read-out: Activity
HCT-116 [11] = assay: Growth inhibition of human HCT116 cells assessed as cell viability at 0.001 uM incubated for 48 hrs by sulforhodamine B assay relative to control; conditions: HCT-116, 48 h, read-out: Activity
HCC 2998 = assay: Growth inhibition of human HCC2998 cells assessed as cell viability at 0.001 uM incubated for 48 hrs by sulforhodamine B assay relative to control; conditions: HCC 2998, 48 h, read-out: Activity
NCI-H23 = assay: Growth inhibition of human NCI-H23 cells assessed as cell viability at 0.001 uM incubated for 48 hrs by sulforhodamine B assay relative to control; conditions: NCI-H23, 48 h, read-out: Activity
OVCAR-5 = assay: Growth inhibition of human OVCAR5 cells assessed as cell viability at 100 uM incubated for 48 hrs by sulforhodamine B assay; conditions: OVCAR-5, 48 h, read-out: Activity
OVCAR-8 [12] = assay: Growth inhibition of human OVCAR8 cells assessed as cell viability at 100 uM incubated for 48 hrs by sulforhodamine B assay; conditions: OVCAR-8, 48 h, read-out: Activity

SMILES: CC1=C(C(=O)OCc2ccccc2)C(c2ccc3c(c2)OCO3)n2c(nc3ccccc32)N1 (racemic)
- GI50 (HCT-116 [1]; read-out: GI50): 470 nM
- LC50 (HCT-116 [1]; read-out: LC50): > 100 µM
- TGI (HCT-116 [1]; read-out: TGI): > 100 µM
- GI50 (HCT-116 [1]; read-out: pGI50 (converted)): 479 nM
- LC50 (HCT-116 [1]; read-out: pLC50 (converted)): > 100 µM
- TGI (HCT-116 [1]; read-out: pTGI): > 100 µM
- GI50 (OVCAR-8 [2]; read-out: GI50): 630 nM
- CC50 (OVCAR-8 [2]; read-out: LC50 (the source's name)): > 100 µM
- TGI (OVCAR-8 [2]; read-out: TGI): > 100 µM
- GI50 (OVCAR-8 [2]; read-out: pGI50 (converted)): 631 nM
- CC50 (OVCAR-8 [2]; read-out: pLC50 (the source's name) (converted)): > 100 µM
- TGI (OVCAR-8 [2]; read-out: pTGI): > 100 µM
- Activity (SNB-75 [3]): 7.65%
- Activity (SNB-75 [4]): 2.05%
- viability at 100 µM (IGROV-1 [5]): 29%
- viability at 100 µM (UACC-257): 46%
- viability at 100 µM (SK-MEL-28): 60%
- viability at 100 µM (HL-60(TB)): 9%
- viability at 1 µM (BT-549): 49%
- viability at 1 µM (DU-145): 33%
- viability at 1 µM (ACHN [6]): 39%
- viability at 1 µM (NCI/ADR-RES): 17%
- viability at 1 µM (MDA-MB-435): -39%
- viability at 1 µM (M14): 30%
- viability at 1 µM (SF-295): 16%
- viability at 1 µM (SR [7]): 52%
- viability at 0.1 µM (MCF7): 87%
- viability at 0.1 µM (TK-10): 91%
- viability at 0.1 µM (UACC-62): 80%
- viability at 0.1 µM (SR [8]): 75%
- viability at 0.001 µM (ACHN [9]): 99%
- viability at 0.001 µM (IGROV-1 [10]): 92%
- viability at 0.001 µM (SW-620): 98%
- viability at 0.001 µM (HCT-116 [11]): 96%
- viability at 0.001 µM (HCC 2998): 92%
- viability at 0.001 µM (NCI-H23): 93%
- viability at 100 µM (OVCAR-5): 51%
- viability at 100 µM (OVCAR-8 [12]): 14%
